Data published in PubChem BioAssay AID2341 (Sanford-Burnham Center for Chemical Genomics, 2010).
Activity calls are given as the source filed them.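 How the source made its calls: active means half-maximal potency under 10 µM when retested across doses; inactive means the rest.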

Target: Cannabinoid receptor 1 (Homo sapiens) (UniProt P21554)
Assay: CB1 receptor agonists, beta-arrestin translocation, SAR follow-up, imaging, U2OS cells, beta-arrestin-GFP, powder samples (AID 2341)
Method in brief: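 Material – U2OS cells stably co-expressing human CB1 and β-arrestin-GFP · Buffer or medium – serum-free MEM · Compound – 10 doses, 62 nM–32 µM, 0.31% DMSO · Schedule – compound exposure 60 min at 37 °C · Repeats – duplicate wells per dose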

Sequence of Cannabinoid receptor 1 (Homo sapiens) (P21554 whole entry, looked up): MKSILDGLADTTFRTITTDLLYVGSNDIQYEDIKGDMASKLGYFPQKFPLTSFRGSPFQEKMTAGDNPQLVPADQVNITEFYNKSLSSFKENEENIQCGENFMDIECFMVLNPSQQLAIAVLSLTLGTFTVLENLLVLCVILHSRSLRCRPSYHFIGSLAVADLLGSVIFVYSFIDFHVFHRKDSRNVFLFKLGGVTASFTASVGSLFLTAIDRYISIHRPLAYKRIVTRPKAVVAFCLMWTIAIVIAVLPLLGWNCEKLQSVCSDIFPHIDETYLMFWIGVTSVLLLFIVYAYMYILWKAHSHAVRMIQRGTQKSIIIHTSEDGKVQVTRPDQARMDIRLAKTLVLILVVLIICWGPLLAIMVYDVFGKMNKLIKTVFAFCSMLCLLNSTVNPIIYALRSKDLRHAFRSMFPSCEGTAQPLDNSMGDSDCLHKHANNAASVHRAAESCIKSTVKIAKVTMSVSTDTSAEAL

EC50, inactive:
COc1ccccc1/C=C/C(=O)NC(=S)Nc1ccc(S(=O)(=O)N(C)c2ccccc2)cc1 > 32 µM, COc1cc2c(cc1NC(=O)C(C)Sc1ccc(NC(C)=O)cc1)oc1ccccc12 (stereo unspecified) > 32 µM, CCCN(CCC)Cc1c(C(=O)NN=C/C(C)=C\c2ccco2)nnn1-c1nonc1N > 32 µM, Cc1occc1C(=O)Nc1ccc(OCc2ccccc2)cc1 > 32 µM, COc1ccc(-c2csc(NC(=O)CSc3nnc4c(C)cc5ccccc5n34)n2)cc1 > 32 µM, COc1ccc2c(c1)cc(C)c1nnc(SCC(=O)N(C)c3nc(-c4ccccc4)cs3)n12 > 32 µM, CC(C)Oc1ccc(S(=O)(=O)N2CCOCC2)cc1NC(=O)c1ccc(N2CCCC2=O)cc1 > 32 µM, COc1cc2c(cc1NC(=O)CSc1ccccc1)oc1ccccc12 > 32 µM, COc1ccc2cc(C)c3nnc(SCC(=O)Nc4nc(-c5ccc(F)cc5)cs4)n3c2c1 > 32 µM, O=C(CSc1nc2ccccc2s1)N1c2ccccc2Sc2ccc(Cl)cc21 > 32 µM, CC(Sc1nc2cc(Cl)ccc2s1)C(=O)Nc1cccc(S(=O)(=O)N2CCOCC2)c1 (stereo unspecified) > 32 µM, COc1ccc(S(=O)(=O)N2CCOCC2)cc1NC(=O)c1cc2c(s1)CCCC2 > 32 µM, CCCN(CCC)Cc1c(C(=O)NN=C/C(C)=C\c2ccccc2)nnn1-c1nonc1N > 32 µM, O=C(CSc1nc2ccccc2s1)N1c2ccccc2Sc2ccc(C(F)(F)F)cc21 > 32 µM, CC(C)NS(=O)(=O)c1ccc(NC(=S)NC(=O)c2ccc(-c3ccccc3)cc2)cc1 > 32 µM, CC(C)=CC(=O)Nc1ccc(OCc2ccccc2)cc1 > 32 µM, C/C(C=NNC(=O)c1nnn(-c2nonc2N)c1CN1CCC(C)CC1)=C/c1ccccc1 > 32 µM, CCCN(CCC)Cc1c(C(=O)NN=Cc2c[nH]c3ccccc23)nnn1-c1nonc1N > 32 µM, C=CCN(CC=C)S(=O)(=O)c1ccc(NC(=S)NC(=O)c2ccc(-c3ccccc3)cc2)cc1 > 32 µM, CN(C)S(=O)(=O)c1ccc(N2CCCC2)c(C(=O)N2CCN(c3ccc([N+](=O)[O-])cc3)CC2)c1 > 32 µM, Cc1cccc(N2CCN(C(=O)c3cc(S(=O)(=O)N(C)C)ccc3N3CCCC3)CC2)c1C > 32 µM
